Results: ChEMBL document CHEMBL4190394, “Discovery of Novel Pazopanib-Based HDAC and VEGFR Dual Inhibitors Targeting Cancer Epigenetics and Angiogenesis Simultaneously” (J Med Chem, 2018)
Calls of active or inactive are those of the source. The rule behind the calls is not given here.

Key:
Histone deacetylase = assay type: protein assay, Homo sapiens
HT-29 [1] = assay: Antiproliferative activity against human HT-29 cells after 72 hrs by MTT assay; assay type: functional, cell-based; conditions: HT-29, 72 h
ACHN = assay: Antiproliferative activity against human ACHN cells after 72 hrs by MTT assay; assay type: functional, cell-based
AGS = assay: Antiproliferative activity against human AGS cells after 72 hrs by MTT assay; assay type: functional, cell-based
HeLa = assay: Antiproliferative activity against human HeLa cells after 72 hrs by MTT assay; assay type: functional, cell-based
PC-3 = assay: Antiproliferative activity against human PC3 cells after 72 hrs by MTT assay; assay type: functional, cell-based; conditions: PC-3, 72 h
MDA-MB-231 = assay: Antiproliferative activity against human MDA-MB-231 cells after 72 hrs by MTT assay; assay type: functional, cell-based; conditions: MDA-MB-231, 72 h
KG-1 = assay: Antiproliferative activity against human KG1 cells after 72 hrs by MTT assay; assay type: functional, cell-based; conditions: KG-1, 72 h
HEL = assay: Antiproliferative activity against human HEL cells after 72 hrs by MTT assay; assay type: functional, cell-based
MOLT-4 = assay: Antiproliferative activity against human MOLT4 cells after 72 hrs by MTT assay; assay type: functional, cell-based; conditions: MOLT-4, 72 h
K562 = assay: Antiproliferative activity against human K562 cells after 72 hrs by MTT assay; assay type: functional, cell-based; conditions: K562, 72 h
HUVEC = assay: Cytotoxicity activity against HUVEC after 72 hrs by MTT assay; assay type: cell-based; conditions: Homo sapiens
Summary of the method: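 HUVECs kept in RPMI1640 with 10% FBS at 37 °C, 5% CO2. Cells seeded the day before, grown 12 h, then exposed to a range of compound concentrations for 72 h. Then 0.5% MTT added for 4 h, formazan dissolved in DMSO, and absorbance read at 570 nm.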

Histone deacetylase 1 = Histone deacetylase 1 (Homo sapiens, UniProt Q13547); assay: Inhibition of HDAC1 (unknown origin) using fluorogenic substrate preincubated for 5 mins followed by substrate addition measured after 30 mins by fluorescence-based assay
Sequence of Histone deacetylase 1 (Q13547 whole entry): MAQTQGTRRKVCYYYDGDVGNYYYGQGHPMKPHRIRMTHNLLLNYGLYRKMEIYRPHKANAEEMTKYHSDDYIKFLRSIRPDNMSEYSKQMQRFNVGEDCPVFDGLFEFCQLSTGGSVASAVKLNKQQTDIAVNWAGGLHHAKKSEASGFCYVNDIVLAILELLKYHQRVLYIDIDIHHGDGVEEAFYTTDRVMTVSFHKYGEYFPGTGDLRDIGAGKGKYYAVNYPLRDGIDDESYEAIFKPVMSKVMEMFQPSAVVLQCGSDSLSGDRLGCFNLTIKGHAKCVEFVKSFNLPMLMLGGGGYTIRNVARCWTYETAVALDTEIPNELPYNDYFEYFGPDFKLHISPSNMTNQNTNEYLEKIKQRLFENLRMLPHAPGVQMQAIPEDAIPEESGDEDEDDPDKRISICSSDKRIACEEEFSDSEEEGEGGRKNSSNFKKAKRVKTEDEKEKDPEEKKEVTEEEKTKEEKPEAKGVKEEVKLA

Histone deacetylase 2 = Histone deacetylase 2 (Homo sapiens, UniProt Q92769)
Sequence of Histone deacetylase 2 (Q92769 whole entry): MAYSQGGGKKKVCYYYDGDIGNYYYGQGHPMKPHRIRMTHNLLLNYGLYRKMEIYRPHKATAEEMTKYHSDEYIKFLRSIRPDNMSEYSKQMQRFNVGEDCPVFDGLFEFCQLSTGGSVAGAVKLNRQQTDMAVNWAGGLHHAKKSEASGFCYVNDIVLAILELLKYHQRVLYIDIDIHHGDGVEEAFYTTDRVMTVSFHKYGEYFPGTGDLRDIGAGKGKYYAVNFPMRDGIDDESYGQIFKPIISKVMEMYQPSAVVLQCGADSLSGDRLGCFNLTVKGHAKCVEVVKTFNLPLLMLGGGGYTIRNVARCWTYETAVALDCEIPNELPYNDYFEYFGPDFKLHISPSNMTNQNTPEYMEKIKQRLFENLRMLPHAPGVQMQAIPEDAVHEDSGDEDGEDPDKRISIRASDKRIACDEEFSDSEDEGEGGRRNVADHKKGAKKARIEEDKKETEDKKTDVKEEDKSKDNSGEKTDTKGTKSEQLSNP

Histone deacetylase 3 = Histone deacetylase 3 (Homo sapiens, UniProt O15379)
Sequence of Histone deacetylase 3 (O15379 whole entry): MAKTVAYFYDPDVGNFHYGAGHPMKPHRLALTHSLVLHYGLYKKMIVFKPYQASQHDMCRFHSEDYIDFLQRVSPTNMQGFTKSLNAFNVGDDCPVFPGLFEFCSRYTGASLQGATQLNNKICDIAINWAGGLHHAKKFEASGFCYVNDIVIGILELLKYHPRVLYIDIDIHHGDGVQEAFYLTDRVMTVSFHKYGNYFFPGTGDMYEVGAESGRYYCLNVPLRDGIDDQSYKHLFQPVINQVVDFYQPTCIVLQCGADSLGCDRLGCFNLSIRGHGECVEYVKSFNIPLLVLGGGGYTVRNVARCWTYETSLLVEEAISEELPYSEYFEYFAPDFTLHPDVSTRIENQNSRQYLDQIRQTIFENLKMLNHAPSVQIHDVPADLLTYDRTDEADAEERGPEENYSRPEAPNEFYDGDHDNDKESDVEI

[2] = biological target: T1, Vascular endothelial growth factor receptor 2 (Homo sapiens, UniProt P35968); assay: Inhibition of VEGFR-2 (unknown origin) after 40 mins by kinase-Glo assay
T1 sequence (P35968 whole entry): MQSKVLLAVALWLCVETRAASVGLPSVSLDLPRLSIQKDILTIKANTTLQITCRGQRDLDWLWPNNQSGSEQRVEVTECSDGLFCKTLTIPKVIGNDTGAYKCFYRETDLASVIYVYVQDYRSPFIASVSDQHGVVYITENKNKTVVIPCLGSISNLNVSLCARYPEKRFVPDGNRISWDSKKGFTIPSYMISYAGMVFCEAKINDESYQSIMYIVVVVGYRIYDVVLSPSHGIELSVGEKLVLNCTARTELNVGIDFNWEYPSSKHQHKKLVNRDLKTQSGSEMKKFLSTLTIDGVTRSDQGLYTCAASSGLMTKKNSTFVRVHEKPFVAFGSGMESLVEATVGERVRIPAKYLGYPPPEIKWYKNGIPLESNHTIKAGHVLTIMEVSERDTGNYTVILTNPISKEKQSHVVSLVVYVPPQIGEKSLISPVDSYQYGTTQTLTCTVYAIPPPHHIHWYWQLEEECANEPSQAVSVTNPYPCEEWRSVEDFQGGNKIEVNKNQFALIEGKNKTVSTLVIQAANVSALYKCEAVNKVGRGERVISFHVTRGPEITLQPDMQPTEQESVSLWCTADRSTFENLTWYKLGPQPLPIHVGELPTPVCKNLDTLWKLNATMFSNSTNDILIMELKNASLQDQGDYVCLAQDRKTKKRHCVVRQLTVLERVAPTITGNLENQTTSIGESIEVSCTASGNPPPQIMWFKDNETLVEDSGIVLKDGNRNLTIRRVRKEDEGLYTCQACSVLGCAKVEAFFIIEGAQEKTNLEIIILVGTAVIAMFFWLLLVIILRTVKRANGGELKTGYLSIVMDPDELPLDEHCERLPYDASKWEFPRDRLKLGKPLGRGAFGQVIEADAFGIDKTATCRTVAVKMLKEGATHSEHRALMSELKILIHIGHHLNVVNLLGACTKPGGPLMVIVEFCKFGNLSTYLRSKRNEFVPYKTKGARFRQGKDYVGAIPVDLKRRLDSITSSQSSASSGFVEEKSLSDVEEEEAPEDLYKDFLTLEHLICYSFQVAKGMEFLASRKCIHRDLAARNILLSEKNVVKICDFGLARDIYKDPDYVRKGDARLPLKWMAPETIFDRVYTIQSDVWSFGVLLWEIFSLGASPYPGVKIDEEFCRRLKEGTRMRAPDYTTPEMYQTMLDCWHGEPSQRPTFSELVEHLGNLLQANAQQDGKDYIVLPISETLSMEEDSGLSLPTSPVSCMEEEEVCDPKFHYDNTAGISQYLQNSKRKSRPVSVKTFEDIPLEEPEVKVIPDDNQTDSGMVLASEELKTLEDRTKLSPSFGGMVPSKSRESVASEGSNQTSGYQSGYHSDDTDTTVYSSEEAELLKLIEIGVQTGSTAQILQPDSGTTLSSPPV
Summary of the method: (§1)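 Kinase-Glo luminescent assay run by a contract lab. Compound, kinase, substrate and ATP diluted in kinase buffer and incubated 40 min at room temperature. IC50 obtained by nonlinear regression of normalized dose–response.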

[3] = biological target: Vascular endothelial growth factor receptor 1 (Homo sapiens, UniProt P17948); assay: Inhibition of VEGFR-1 (unknown origin) after 40 mins by kinase-Glo assay
Summary of the method: as §1

[4] = biological target: Platelet-derived growth factor receptor beta (Homo sapiens, UniProt P09619); assay: Inhibition of PDGFRbeta (unknown origin) after 40 mins by kinase-Glo assay
Summary of the method: as §1

[5] = biological target: Macrophage colony-stimulating factor 1 receptor (Homo sapiens, UniProt P07333); assay: Inhibition of C-fms (unknown origin) after 40 mins by kinase-Glo assay
Sequence of Macrophage colony-stimulating factor 1 receptor (P07333 whole entry): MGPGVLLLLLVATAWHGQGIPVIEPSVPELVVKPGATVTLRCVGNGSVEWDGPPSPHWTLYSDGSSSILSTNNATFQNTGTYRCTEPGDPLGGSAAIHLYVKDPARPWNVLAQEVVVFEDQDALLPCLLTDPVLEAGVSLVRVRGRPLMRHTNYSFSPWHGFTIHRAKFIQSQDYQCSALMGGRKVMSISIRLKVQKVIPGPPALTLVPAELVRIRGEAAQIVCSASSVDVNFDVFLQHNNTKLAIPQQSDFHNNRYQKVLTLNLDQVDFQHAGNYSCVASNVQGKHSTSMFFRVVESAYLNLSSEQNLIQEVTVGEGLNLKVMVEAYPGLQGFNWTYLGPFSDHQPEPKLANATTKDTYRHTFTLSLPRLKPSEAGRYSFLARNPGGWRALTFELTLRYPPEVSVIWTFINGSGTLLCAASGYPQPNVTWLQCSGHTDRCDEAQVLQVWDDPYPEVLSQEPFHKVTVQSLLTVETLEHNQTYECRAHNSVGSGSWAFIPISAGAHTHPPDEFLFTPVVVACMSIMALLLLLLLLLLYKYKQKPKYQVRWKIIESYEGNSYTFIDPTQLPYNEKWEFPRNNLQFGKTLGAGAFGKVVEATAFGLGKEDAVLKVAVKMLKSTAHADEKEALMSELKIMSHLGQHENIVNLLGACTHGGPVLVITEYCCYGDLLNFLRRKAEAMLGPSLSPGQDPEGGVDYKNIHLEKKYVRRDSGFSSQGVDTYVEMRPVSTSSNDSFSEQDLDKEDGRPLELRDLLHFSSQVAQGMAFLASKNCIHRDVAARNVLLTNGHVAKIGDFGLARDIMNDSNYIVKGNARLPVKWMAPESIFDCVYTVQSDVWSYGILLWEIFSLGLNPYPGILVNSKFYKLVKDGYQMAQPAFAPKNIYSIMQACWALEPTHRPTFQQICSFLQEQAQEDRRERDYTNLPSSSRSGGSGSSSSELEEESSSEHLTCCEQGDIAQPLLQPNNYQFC

[6] = biological target: Mast/stem cell growth factor receptor Kit (Homo sapiens, UniProt P10721); assay: Inhibition of C-kit (unknown origin) after 40 mins by kinase-Glo assay
Sequence of Mast/stem cell growth factor receptor Kit (P10721 whole entry): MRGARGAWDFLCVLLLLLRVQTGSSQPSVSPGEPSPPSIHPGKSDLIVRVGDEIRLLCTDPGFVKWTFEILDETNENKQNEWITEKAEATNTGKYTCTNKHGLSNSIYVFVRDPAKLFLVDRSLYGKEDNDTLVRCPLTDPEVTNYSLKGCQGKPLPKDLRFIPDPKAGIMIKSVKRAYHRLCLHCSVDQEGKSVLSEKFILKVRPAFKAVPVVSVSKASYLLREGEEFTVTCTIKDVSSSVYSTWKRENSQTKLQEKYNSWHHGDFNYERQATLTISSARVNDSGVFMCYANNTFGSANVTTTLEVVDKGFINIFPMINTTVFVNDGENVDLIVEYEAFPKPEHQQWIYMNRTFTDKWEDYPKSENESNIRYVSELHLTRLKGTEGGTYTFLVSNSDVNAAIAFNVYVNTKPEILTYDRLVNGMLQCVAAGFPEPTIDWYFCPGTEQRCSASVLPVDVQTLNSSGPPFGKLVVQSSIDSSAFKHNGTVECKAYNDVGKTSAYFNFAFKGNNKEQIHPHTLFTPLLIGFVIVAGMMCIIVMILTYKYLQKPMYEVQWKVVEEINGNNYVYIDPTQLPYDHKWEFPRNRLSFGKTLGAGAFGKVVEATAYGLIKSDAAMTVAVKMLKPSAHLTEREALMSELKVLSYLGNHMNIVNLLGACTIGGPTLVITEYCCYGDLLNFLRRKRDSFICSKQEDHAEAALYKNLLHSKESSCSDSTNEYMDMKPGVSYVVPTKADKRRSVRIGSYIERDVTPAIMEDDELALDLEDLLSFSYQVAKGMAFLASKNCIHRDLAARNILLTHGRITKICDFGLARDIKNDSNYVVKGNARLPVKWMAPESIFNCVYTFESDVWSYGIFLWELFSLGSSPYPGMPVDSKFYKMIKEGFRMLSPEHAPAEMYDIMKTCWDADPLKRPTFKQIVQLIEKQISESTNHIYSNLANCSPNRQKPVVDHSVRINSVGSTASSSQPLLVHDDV
Summary of the method: as §1

[7] = biological target: T1, Vascular endothelial growth factor receptor 2; assay: Inhibition of VEGF-stimulated VEGFR2 phosphorylation in human HUVEC cells at 100 nM preincubated for 2 hrs followed by VEGF stimulation by Western blot analysis; assay type: cell-based
Summary of the method: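 HUVECs pretreated 2 h with compound or DMSO, then stimulated with VEGF (50 ng/ml). Cells lysed in ice-cold RIPA and protein measured by BCA. Lysates run on SDS-PAGE and immunoblotted for phospho-VEGFR-2, with total VEGFR-2 as loading control. Detection by ECL.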

[8] = Half life in Sprague-Dawley rat at 2 mg/kg, iv by LC-MS/MS analysis; assay type: ADME, organism-based; conditions: in vivo
Summary of the method: (§2)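 Sprague–Dawley rats (N = 6) dosed with the hydrochloride salt, 2 mg/kg IV or 10 mg/kg PO. Jugular vein blood drawn at set time points and kept on ice. Plasma separated by centrifugation, stored at -80 °C, and quantified by LC-MS/MS.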

[9] = Half life in Sprague-Dawley rat at 10 mg/kg, po by LC-MS/MS analysis; assay type: ADME, organism-based; conditions: in vivo
Summary of the method: as §2

[10] = Tmax in Sprague-Dawley rat at 2 mg/kg, iv by LC-MS/MS analysis; assay type: ADME, organism-based; conditions: in vivo
Summary of the method: as §2

[11] = Tmax in Sprague-Dawley rat at 10 mg/kg, po by LC-MS/MS analysis; assay type: ADME, organism-based; conditions: in vivo
Summary of the method: as §2

[12] = Cmax in Sprague-Dawley rat at 10 mg/kg, po by LC-MS/MS analysis; assay type: ADME, organism-based; design: dose 10 mg/kg, route oral; conditions: in vivo
Summary of the method: as §2

[13] = AUC (0 to t) in Sprague-Dawley rat at 2 mg/kg, iv by LC-MS/MS analysis; assay type: ADME, organism-based; conditions: in vivo
Summary of the method: as §2

[14] = AUC (0 to t) in Sprague-Dawley rat at 10 mg/kg, po by LC-MS/MS analysis; assay type: ADME, organism-based; conditions: in vivo
[15] = Clearance in Sprague-Dawley rat at 2 mg/kg, iv by LC-MS/MS analysis; assay type: ADME, organism-based; conditions: in vivo
Summary of the method: as §2

[16] = Oral bioavailability in Sprague-Dawley rat at 10 mg/kg by LC-MS/MS analysis; assay type: ADME, organism-based; conditions: in vivo
Summary of the method: as §2

HT-29 [17] = assay: Antitumor activity against human HT-29 cells xenografted in BALB/c nu mouse assessed as tumor growth level at 50 mg/kg, po administered for 25 consecutive days measured every 3 days during compound dosing relative to control; assay type: functional
Summary of the method: (§3)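 HT-29 cells (1×10^7) implanted s.c. in right flank of male BALB/c-nu mice aged 5–6 weeks. At about 100 mm³ (day 10), mice randomized 6 per group and dosed orally for 25 consecutive days. Controls received PBS with 5% DMSO. T/C is mean RTV (Vt/V0) treated over control. TGI taken from final tumor weights. Student's two-tailed t test.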

HT-29 [18] = assay: Antitumor activity against human HT-29 cells xenografted in BALB/c nu mouse assessed as tumor growth inhibition at 50 mg/kg, po administered for 25 consecutive days measured every 3 days during compound dosing relative to control; assay type: functional; conditions: HT-29, po, read-out: TGI
Summary of the method: as §3

Mus musculus [19] = assay: Hepatotoxicity in nu BALB/c mouse xenografted with human HT-29 cells at 50 mg/kg , po administered for 25 consecutive days by macroscopic analysis; assay type: toxicity, organism-based; conditions: in vivo
Summary of the method: (§4)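 HT-29 xenografted male BALB/c-nu mice dosed orally for 25 days, with PBS (5% DMSO) controls. After treatment mice were sacrificed and dissected, and internal organ injury was examined macroscopically.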

Mus musculus [20] = assay: Toxicity in nu BALB/c mouse spleen xenografted with human HT-29 cells at 50 mg/kg , po administered for 25 consecutive days by macroscopic analysis; assay type: organism-based; conditions: in vivo
Summary of the method: as §4

[21] = biological target: Histone deacetylase 1/2/3 (Homo sapiens) (UniProt Q13547+O15379+Q92769); conditions: HeLa, at 1 µM

IC50 (Histone deacetylase): 4.6 µM
IC50 (HT-29 [1]): 1070 nM
IC50 (ACHN): > 5 µM
IC50 (AGS): > 5 µM
IC50 (HeLa): 1710 nM
IC50 (PC-3): 2380 nM
IC50 (MDA-MB-231): 3.74 µM
IC50 (MOLT-4): 940 nM
IC50 (K562): 1820 nM
IC50 (Histone deacetylase 1): 590 nM
IC50 (Histone deacetylase 2): 910 nM
IC50 (Histone deacetylase 3): 430 nM
IC50 [2]: 37 nM
IC50 [3]: 22 nM
IC50 [4]: 88 nM
IC50 [5]: 351 nM
IC50 [6]: 125 nM
inhibition [7]: Active
half-life [8]: 98.4 min
half-life [9]: 126 min
Tmax [10]: 4.8 min
Tmax [11]: 30 min
Cmax [12]: 3240 ng/mL
AUC(0-t) [13]: 2380 ng·h/mL
AUC(0-t) [14]: 8570 ng·h/mL
clearance [15]: 14.6 mL/min/kg
bioavailability [16]: 72%
inhibition [21]: Active
Structure (SMILES): Cc1c2ccc(N(C)c3ccnc(Nc4ccc(C(=O)Nc5ccccc5N)cc4)n3)cc2nn1C
IC50 (KG-1): 670 nM
IC50 (HEL): 1520 nM
IC50 (HUVEC): 16 µM
T/C (HT-29 [17]): 65%
inhibition in vivo at 50 mg/kg (HT-29 [18]): 40%
Activity (Mus musculus [19]): Non-Toxic
Activity (Mus musculus [20]): Non-Toxic
